Measurements reported in ChEMBL document CHEMBL4715736, “Identification of anticancer agents based on the thieno[2,3-b]pyridine and 1H-pyrazole molecular scaffolds” (2016).

Experiments:
Assay type in all cases: functional
HCT-116 = assay: Growth inhibition of human HCT-116 cells assessed as cell growth at 1 uM incubated for 48 hrs by sulforhodamine B assay relative to control; conditions: read-out: Activity
SK-OV-3 = assay: Growth inhibition of human SK-OV-3 cells assessed as cell growth at 100 uM incubated for 48 hrs by sulforhodamine B assay relative to control; conditions: read-out: Activity
SK-MEL-28 [1] = assay: Growth inhibition of human SK-MEL-28 cells incubated for 48 hrs by sulforhodamine B assay
In short: (§1)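 NCI DTP 60-line human tumour panel. Dose-response curves were run only for ligands active in the initial 10 µM screen. GI50 (concentration giving 50% of maximal inhibition of proliferation) and TGI (concentration giving total growth inhibition) were derived from these curves.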

SF-295 = assay: Growth inhibition of human SF-295 cells assessed as cell growth at 0.01 uM incubated for 48 hrs by sulforhodamine B assay relative to control; conditions: read-out: Activity
HOP-62 = assay: Growth inhibition of human HOP-62 cells assessed as cell growth at 0.01 uM incubated for 48 hrs by sulforhodamine B assay relative to control; conditions: read-out: Activity
PC-3 = assay: Growth inhibition of human PC-3 cells assessed as cell growth at 0.1 uM incubated for 48 hrs by sulforhodamine B assay relative to control; conditions: read-out: Activity
Hs-578T = assay: Growth inhibition of human Hs-578T cells incubated for 48 hrs by sulforhodamine B assay; conditions: for CC50: read-out: LC50 (the source's name)
In short: (§2)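 NCI60 panel at the NCI Developmental Therapeutics Program. Only compounds active in the 10 µM screen went to dose-response testing. GI50, the concentration giving 50% of maximal inhibition of proliferation, and TGI, the concentration giving total growth inhibition, were derived from the dose-response curves.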

SN12C = assay: Growth inhibition of human SN12C cells incubated for 48 hrs by sulforhodamine B assay; conditions: for CC50: read-out: LC50 (the source's name); in short: as §1
OVCAR-3 = assay: Growth inhibition of human OVCAR-3 cells assessed as cell growth at 1 uM incubated for 48 hrs by sulforhodamine B assay relative to control; conditions: read-out: Activity
UO-31 = assay: Growth inhibition of human UO-31 cells assessed as cell growth at 0.01 uM incubated for 48 hrs by sulforhodamine B assay relative to control; conditions: read-out: Activity
OVCAR-4 [2] = assay: Growth inhibition of human OVCAR-4 cells assessed as cell growth at 0.01 uM incubated for 48 hrs by sulforhodamine B assay relative to control; conditions: read-out: Activity
CAKI-1 = assay: Growth inhibition of human CAKI-1 cells assessed as cell growth at 1 uM incubated for 48 hrs by sulforhodamine B assay relative to control; conditions: read-out: Activity
In short: (§3)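 NCI Developmental Therapeutics Program NCI60 panel. Compounds that were active in the 10 µM one-dose screen went on to dose–response testing. Growth at each concentration is expressed relative to untreated control (100%). GI50 (concentration giving 50% of maximal inhibition of proliferation) and TGI (concentration giving total growth inhibition) were derived from the curves.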

DU-145 [3] = assay: Growth inhibition of human DU-145 cells assessed as cell growth at 0.1 uM incubated for 48 hrs by sulforhodamine B assay relative to control; conditions: read-out: Activity; in short: as §3
SK-MEL-28 [4] = assay: Growth inhibition of human SK-MEL-28 cells assessed as cell growth at 0.1 uM incubated for 48 hrs by sulforhodamine B assay relative to control; conditions: read-out: Activity
SNB-19 = assay: Growth inhibition of human SNB-19 cells incubated for 48 hrs by sulforhodamine B assay; in short: as §1
KM12 = assay: Growth inhibition of human KM12 cells assessed as cell growth at 0.1 uM incubated for 48 hrs by sulforhodamine B assay relative to control; conditions: read-out: Activity
NCI-H23 = assay: Growth inhibition of human NCI-H23 cells assessed as cell growth at 1 uM incubated for 48 hrs by sulforhodamine B assay relative to control; conditions: read-out: Activity
TK-10 = assay: Growth inhibition of human TK-10 cells assessed as cell growth at 0.01 uM incubated for 48 hrs by sulforhodamine B assay relative to control; conditions: read-out: Activity
UACC-62 = assay: Growth inhibition of human UACC-62 cells assessed as cell growth at 1 uM incubated for 48 hrs by sulforhodamine B assay relative to control; conditions: read-out: Activity
NCI/ADR-RES = assay: Growth inhibition of human NCI/ADR-RES cells assessed as cell growth at 0.01 uM incubated for 48 hrs by sulforhodamine B assay relative to control; conditions: read-out: Activity
OVCAR-8 = assay: Growth inhibition of human OVCAR-8 cells incubated for 48 hrs by sulforhodamine B assay; conditions: for CC50: read-out: LC50 (the source's name); in short: as §1
OVCAR-4 [5] = assay: Growth inhibition of human OVCAR-4 cells incubated for 48 hrs by sulforhodamine B assay; conditions: for CC50: read-out: LC50 (the source's name); in short: as §1
U-251 [6] = assay: Growth inhibition of human U-251 cells assessed as cell growth at 0.01 uM incubated for 48 hrs by sulforhodamine B assay relative to control; conditions: read-out: Activity
HT-29 [7] = assay: Growth inhibition of human HT-29 cells assessed as cell growth at 100 uM incubated for 48 hrs by sulforhodamine B assay relative to control; conditions: read-out: Activity
NCI-H322M = assay: Growth inhibition of human NCI-H322M cells assessed as cell growth at 0.1 uM incubated for 48 hrs by sulforhodamine B assay relative to control; conditions: read-out: Activity
LOX IMVI = assay: Growth inhibition of human LOX IMVI cells assessed as cell growth at 0.01 uM incubated for 48 hrs by sulforhodamine B assay relative to control; conditions: read-out: Activity
U-251 [8] = assay: Growth inhibition of human U-251 cells assessed as cell growth at 0.1 uM incubated for 48 hrs by sulforhodamine B assay relative to control; conditions: read-out: Activity
HCT-15 = assay: Growth inhibition of human HCT-15 cells assessed as cell growth at 1 uM incubated for 48 hrs by sulforhodamine B assay relative to control; conditions: read-out: Activity
SF-268 = assay: Growth inhibition of human SF-268 cells assessed as cell growth at 100 uM incubated for 48 hrs by sulforhodamine B assay relative to control; conditions: read-out: Activity
MCF7 = assay: Growth inhibition of human MCF7 cells incubated for 48 hrs by sulforhodamine B assay; conditions: for CC50: read-out: LC50 (the source's name); in short: as §2
ACHN = assay: Growth inhibition of human ACHN cells assessed as cell growth at 1 uM incubated for 48 hrs by sulforhodamine B assay relative to control; conditions: read-out: Activity
HT-29 [9] = assay: Growth inhibition of human HT-29 cells assessed as cell growth at 0.1 uM incubated for 48 hrs by sulforhodamine B assay relative to control; conditions: read-out: Activity
CCRF-CEM = assay: Growth inhibition of human CCRF-CEM cells assessed as cell growth at 1 uM incubated for 48 hrs by sulforhodamine B assay relative to control; conditions: read-out: Activity; in short: as §3
DU-145 [10] = assay: Growth inhibition of human DU-145 cells assessed as cell growth at 1 uM incubated for 48 hrs by sulforhodamine B assay relative to control; conditions: read-out: Activity; in short: as §3
RPMI-8226 = assay: Growth inhibition of human RPMI-8226 cells assessed as cell growth at 0.1 uM incubated for 48 hrs by sulforhodamine B assay relative to control; conditions: read-out: Activity

## Cc1cc(C)c(NC(=O)c2sc3nc4c(cc3c2N)CN(Cc2ccccc2)CC4)c(C)c1
HCT-116
  growth at 1 µM: 79%
SK-OV-3
  growth at 100 µM: 16%
SK-MEL-28 [1]
  GI50: 6.97 µM
  LC50: > 100 µM
  TGI: 40.4 µM
SF-295
  growth at 0.01 µM: 86%
HOP-62
  growth at 0.01 µM: 83%
PC-3
  growth at 0.1 µM: 93%
Hs-578T
  GI50: 2.66 µM
  TGI: 65.9 µM
  CC50: > 100 µM
SN12C
  GI50: 5.6 µM
  TGI: > 100 µM
  CC50: > 100 µM
OVCAR-3
  growth at 1 µM: 76%
UO-31
  growth at 0.01 µM: 91%
OVCAR-4 [2]
  growth at 0.01 µM: 93%
CAKI-1
  growth at 1 µM: 76%
DU-145 [3]
  growth at 0.1 µM: 101%
SK-MEL-28 [4]
  growth at 0.1 µM: 97%
SNB-19
  GI50: 7.21 µM
  LC50: > 100 µM
  TGI: > 100 µM
KM12
  growth at 0.1 µM: 103%
NCI-H23
  growth at 1 µM: 93%
TK-10
  growth at 0.01 µM: 103%
UACC-62
  growth at 1 µM: 69%
NCI/ADR-RES
  growth at 0.01 µM: 104%
OVCAR-8
  GI50: 4.72 µM
  TGI: > 100 µM
  CC50: > 100 µM
OVCAR-4 [5]
  GI50: 6.72 µM
  TGI: > 100 µM
  CC50: > 100 µM
U-251 [6]
  growth at 0.01 µM: 99%
HT-29 [7]
  growth at 100 µM: -26%
NCI-H322M
  growth at 0.1 µM: 97%
LOX IMVI
  growth at 0.01 µM: 99%
U-251 [8]
  growth at 0.1 µM: 96%
HCT-15
  growth at 1 µM: 68%
SF-268
  growth at 100 µM: -10%
MCF7
  GI50: 1.61 µM
  TGI: 32.2 µM
  CC50: > 100 µM
ACHN
  growth at 1 µM: 89%
HT-29 [9]
  growth at 0.1 µM: 100%
CCRF-CEM
  growth at 1 µM: 88%
DU-145 [10]
  growth at 1 µM: 95%
RPMI-8226
  growth at 0.1 µM: 100%

## Cc1cccc(NC(=O)c2sc3nc4c(cc3c2N)C(=O)CCC4)c1
HCT-116
  growth at 1 µM: 28%
SK-OV-3
  growth at 100 µM: -16%
SK-MEL-28 [1]
  GI50: 0.0308 µM
  LC50: > 100 µM
  TGI: ≥ 100 µM
SF-295
  growth at 0.01 µM: 88%
HOP-62
  growth at 0.01 µM: 88%
PC-3
  growth at 0.1 µM: 80%
Hs-578T
  GI50: 0.256 µM
  TGI: 40.9 µM
  CC50: > 100 µM
SN12C
  GI50: 0.695 µM
  TGI: ≥ 100 µM
  CC50: > 100 µM
OVCAR-3
  growth at 1 µM: -7%
UO-31
  growth at 0.01 µM: 88%
OVCAR-4 [2]
  growth at 0.01 µM: 90%
CAKI-1
  growth at 1 µM: 30%
DU-145 [3]
  growth at 0.1 µM: 89%
SK-MEL-28 [4]
  growth at 0.1 µM: 66%
SNB-19
  GI50: 0.403 µM
  LC50: > 100 µM
  TGI: > 100 µM
KM12
  growth at 0.1 µM: 65%
NCI-H23
  growth at 1 µM: 35%
TK-10
  growth at 0.01 µM: 91%
UACC-62
  growth at 1 µM: 29%
NCI/ADR-RES
  growth at 0.01 µM: 98%
OVCAR-8
  GI50: 0.0171 µM
  TGI: ≥ 100 µM
  CC50: > 100 µM
OVCAR-4 [5]
  TGI: ≥ 100 µM
  CC50: > 100 µM
U-251 [6]
  growth at 0.01 µM: 96%
HT-29 [7]
  growth at 100 µM: 3%
NCI-H322M
  growth at 0.1 µM: 84%
LOX IMVI
  growth at 0.01 µM: 97%
U-251 [8]
  growth at 0.1 µM: 74%
HCT-15
  growth at 1 µM: 24%
SF-268
  growth at 100 µM: -12%
MCF7
  GI50: 0.145 µM
  TGI: > 100 µM
  CC50: > 100 µM
ACHN
  growth at 1 µM: 49%
HT-29 [9]
  growth at 0.1 µM: 70%
CCRF-CEM
  growth at 1 µM: 31%
DU-145 [10]
  growth at 1 µM: 3%
RPMI-8226
  growth at 0.1 µM: 94%
